Published values pooled from the literature.
Compare with care: the assays were run in different laboratories.
Cell line: MDA-MB-231
Read-out: cell growth or viability

Compound	technique	time	setting	IC50 [µM]
Oc1cccc(Nc2ccc3ncnc(Nc4cccc(C(F)(F)F)c4)c3c2)c1	MTT	24 h		3.34
Cc1cc(NS(=O)(=O)c2ccc(NC(=O)COc3ccc(C(C)(C)c4ccccc4)cc3)cc2)nc(C)n1	MTT	48 h		39
O=Cc1ccc(-c2ccc3ncnc(Nc4cccc(C(F)(F)F)c4)c3c2)cc1	MTT	24 h		8.67
C[C@@H]1C[C@@H](c2cccc(F)c2)c2c(cc3ccccn23)C(=O)O1 (racemic)	resazurin	72 h		52.9
CC(=O)O[C@H]1C(=O)[C@@]2(C)[C@H]([C@H](OC(=O)c3ccccc3)[C@]3(O)C[C@H](OC(=O)[C@H](O)[C@@H](NC(=O)c4ccccc4)c4ccccc4)C(C)=C1C3(C)C)[C@]1(OC(C)=O)CO[C@@H]1C[C@@H]2O		72 h		0.0051
O=C(Nc1nnc(-c2cc3ccccc3[nH]2)s1)c1cc2c([nH]c3ccccc32)c(-c2ccc(Cl)cc2)n1	MTT	72 h		4.45
FC(F)(F)c1cccc(Nc2ncnc3ccc(-c4ccc5c(c4)OCO5)cc23)c1	MTT	24 h		7.24
Clc1ccc(-c2nc3ccccc3[nH]2)cc1Cl	MTT	48 h		9.83
COC1=C2C[C@@H](C)C[C@H](OC)[C@H](O)[C@@H](C)/C=C(\C)[C@H](OC(N)=O)[C@@H](OC)/C=C\C=C(/C)C(=O)NC(=CC1=O)C2=O	MTT			0.065
FC(F)(F)c1cccc(Nc2ncnc3ccc(-c4ccc(CN5CCOCC5)cc4)cc23)c1	MTT	24 h		8.56
CC(=O)OC[C@H]1O[C@@H]([S-])[C@H](OC(C)=O)[C@@H](OC(C)=O)[C@@H]1OC(C)=O.CCP(CC)CC.[Au+]	resazurin			1.58
Cc1nc(Nc2ncc(C(=O)Nc3c(C)cccc3Cl)s2)cc(N2CCN(CCO)CC2)n1	MTT	24 h		25
COc1cccc2c1C(=O)c1c(O)c3c(c(O)c1C2=O)C[C@@](O)(C(=O)CO)C[C@@H]3O[C@H]1C[C@H](N)[C@H](O)[C@H](C)O1	SRB			0.45
COc1cc(Nc2nccc(-c3cnn4nc(OC)ccc34)n2)cc(C(F)(F)F)c1	ATP luminescence			1.8
C[C@@H]1C[C@@H](c2ccc3c(c2)OCO3)c2c(cc3ccccn23)C(=O)O1 (racemic)	resazurin	72 h		29.4
Cc1ccc2nc(-c3ccc([N+](=O)[O-])cc3)n(Cc3ccccc3)c2c1	MTT			8.11
COc1cccc2c1C(=O)c1c(O)c3c(c(O)c1C2=O)C[C@@](O)(C(=O)CO)C[C@@H]3O[C@H]1C[C@H](N)[C@H](O)[C@H](C)O1	MTT			4.27
CC(=O)O[C@H]1C(=O)[C@@]2(C)[C@H]([C@H](OC(=O)c3ccccc3)[C@]3(O)C[C@H](OC(=O)[C@H](O)[C@@H](NC(=O)c4ccccc4)c4ccccc4)C(C)=C1C3(C)C)[C@]1(OC(C)=O)CO[C@@H]1C[C@@H]2O	MTT	48 h		1.38
COc1ccc(/C=C/C(=O)c2cc(Br)ccc(=O)c2O)cc1	MTT	72 h		26.1
COc1ccc(-c2nc(C(=O)Nc3nnc(-c4cc5ccccc5[nH]4)s3)cc3c2[nH]c2ccccc23)cc1	MTT	72 h		3.28
COc1ccc(-c2nc3ccccc3[nH]2)cc1OC	MTT	48 h		50.1
O=C1C[C@@H](c2ccc(O)cc2)Oc2cc(O)cc(O)c21	MTT	48 h		2.98
CC(=O)O[C@@]12CO[C@@H]1C[C@H](O)[C@@]1(C)C(=O)[C@H](O)C3=C(C)[C@@H](OC(=O)[C@H](O)[C@@H](NC(=O)OC(C)(C)C)c4ccccc4)C[C@@](O)([C@@H](OC(=O)c4ccccc4)[C@H]21)C3(C)C	resazurin	72 h		0.02
C=CC1=C(C)c2cc3[nH]c(cc4nc(cc5[nH]c(cc1n2)c(C)c5CCC(=O)O)C(CCC(=O)O)=C4C)c(C)c3C=C		4 h	dark	> 100

Compound	technique	time	setting	IC50 [µM]
COc1cc([C@H]2C[C@@H](C)OC(=O)c3cc4ccccn4c32)cc(OC)c1OC (racemic)	resazurin	72 h		> 100
CCOc1ccc(-c2nc3ccccc3[nH]2)cc1	MTT	48 h		> 100
Oc1cccc(-c2ccc3ncnc(Nc4cccc(C(F)(F)F)c4)c3c2)c1	MTT	24 h		14
Cc1ccc2nc(-c3c(F)cccc3Cl)[nH]c2c1	MTT	48 h		34.4
COc1cc(-c2nc(C(=O)Nc3nnc(-c4cc5ccccc5n4C)s3)cc3c2[nH]c2ccccc23)cc(OC)c1OC	MTT	72 h		7.23
O=C(c1cc(Cc2n[nH]c(=O)c3ccccc23)ccc1F)N1CCN(C(=O)C2CC2)CC1	MTT	48 h		246
COc1nc(SC)nc(OC)c1C(=O)/C=C/[c-]1cccc1.[Fe+2].c1cc[cH-]c1	MTT	72 h		9.3
FC(F)(F)c1cccc(Nc2ncnc3ccc(-c4ccsc4)cc23)c1	MTT	24 h		2.96
O=C(CSc1nc2ccc(N=Cc3ccc(Sc4nnnn4-c4ccccc4)o3)cc2s1)N1CCOCC1	MTT	72 h		48.6
Oc1ccc(-c2ccc3ncnc(Nc4cccc(C(F)(F)F)c4)c3c2)cc1	MTT	24 h		3.96
CC(C)C(=O)Nc1ccc([N+](=O)[O-])c(C(F)(F)F)c1	CCK-8	48 h		> 50
C[C@@H]1C[C@H](c2cccc(Cl)c2)c2c(cc3ccccn23)C(=O)O1 (racemic)	resazurin	72 h		36
CSc1ccc(-c2nc3ccc(C)cc3n2Cc2ccccc2)cc1	MTT			21.9
CC(C)[C@H](N)c1nc2cc(-c3ccncc3F)sc2c(=O)[nH]1	MTT			1.19
COc1cccc([C@@H]2C[C@@H](C)OC(=O)c3cc4ccccn4c32)c1 (racemic)	resazurin	72 h		53
CCn1c(-c2nnc(NC(=O)c3cc4c([nH]c5ccccc54)c(-c4ccc(OC)cc4)n3)s2)cc2ccccc21	MTT	72 h		9.39
CC(=O)Nc1nc(C)c(-c2csc(Nc3ccccc3)n2)s1	MTT	72 h		15.7
Fc1ccc(-c2nc3ccccc3n2Cc2ccccc2)cc1	MTT			34.6
C[C@H]1O[C@@H](n2cc(F)c(=O)[nH]c2=O)[C@H](O)[C@@H]1O	CCK-8	48 h		> 50
CC(=O)O[C@H]1C(=O)[C@@]2(C)[C@H]([C@H](OC(=O)c3ccccc3)[C@]3(O)C[C@H](OC(=O)[C@H](O)[C@@H](NC(=O)c4ccccc4)c4ccccc4)C(C)=C1C3(C)C)[C@]1(OC(C)=O)CO[C@@H]1C[C@@H]2O	ATP luminescence	72 h		0.006
COc1cc(/C=C2\SC(=O)NC2=O)ccc1OCc1ccc(Cl)cc1Cl	MTT	48 h		25.6
C[C@@H]1C[C@@H](c2ccc(Br)cc2)c2c(cc3ccccn23)C(=O)O1 (racemic)	resazurin	72 h		22
COc1c(C)c(OS(=O)(=O)c2ccc3ccccc3c2)c(C)c(OS(=O)(=O)c2ccc3ccccc3c2)c1C(=O)/C=C/c1ccccc1	SRB	72 h		> 50
COc1ccc(Br)cc1/C=C/C(=O)c1ccc(NC(C)=O)cc1	MTT	72 h		9.5
